Inhibition in vivo and ED50 data for 23 compounds are collected here from ChEMBL document CHEMBL3272168, “Benzodipyran derivatives with antiallergic activity” (1976).

The first assay concerns Rattus norvegicus. The assay is described as follows: Antiallergic activity in sensitized Sprague-Dawley rat assessed as inhibition of passive cutaneous anaphylaxis at 1 mg/kg, iv. The class given is functional.
Conditions: not given
The gist of the method: (§1)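 Female Sprague-Dawley rats (80–100 g, groups of five) got 0.1 ml intradermal flank injections of rat anti-N. braziliensis reaginic serum, diluted 1 in 8 to 1 in 32. After 24 h they were challenged iv with worm antigen (25 mg/kg protein) plus Evans blue (25 mg/kg). Compound in saline was given iv with the challenge. Rats were killed at 30 min and dye spots graded 0–4. % inhibition = 100 − 100 × treated/control mean score. ID50 was interpolated from a log-dose plot.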
On to `CCCc1c2oc(C(=O)[O-])cc(=O)c2c(OC)c2c(=O)cc(C(=O)[O-])oc12.[Na+].[Na+]`, for which the inhibition in vivo at 1 mg/kg worked out at 100%.

A further assay concerns Rattus norvegicus. Briefly: Antiallergic activity in iv dosed sensitized Sprague-Dawley rat assessed as inhibition of passive cutaneous anaphylaxis. The class given is functional. As to conditions: read-out: ID50 (the source's name). Summed up:
as §1
Turning to `COc1cc2oc(C(=O)[O-])cc(=O)c2c2oc(C(=O)[O-])cc(=O)c12.[Na+].[Na+]`, the ED50 worked out at 0.73 mg/kg. For `O=C([O-])c1cc(=O)c2c(cc(O)c3c(=O)cc(C(=O)[O-])oc32)o1.[Na+].[Na+]`, the ED50 turned out to be 5 mg/kg. On to `CCc1cc2c(=O)cc(C(=O)[O-])oc2c2c(=O)cc(C(=O)[O-])oc12.[Na+].[Na+]`, for which the ED50 came to 10 mg/kg. On the same count and under the same terms, under `CCOc1cc2oc(C(=O)[O-])cc(=O)c2c2oc(C(=O)[O-])cc(=O)c12.[Na+].[Na+]` stands 0.38 mg/kg; under `O=C([O-])c1cc(=O)c2c(ccc3c(=O)cc(C(=O)[O-])oc32)o1.[Na+].[Na+]`, 7.6 mg/kg; under `O=C([O-])c1cc(=O)c2c(o1)c(Cl)cc1c(=O)cc(C(=O)[O-])oc12.[Na+].[Na+]`, greater than 10 mg/kg. For `C=CCOc1cc2oc(C(=O)[O-])cc(=O)c2c2oc(C(=O)[O-])cc(=O)c12.[Na+].[Na+]`, the ED50 amounted to 0.62 mg/kg.

In the case of `C=CCc1c(OC)c2c(=O)cc(C(=O)[O-])oc2c2c(=O)cc(C(=O)[O-])oc12.[Na+].[Na+]`, the ED50 came out at 0.22 mg/kg. Same read-out and setting: under `CCCc1c(OC)c2c(=O)cc(C(=O)[O-])oc2c2c(=O)cc(C(=O)[O-])oc12.[Na+].[Na+]` stands 0.18 mg/kg; under `CCc1c2oc(C(=O)[O-])cc(=O)c2c(C)c2c(=O)cc(C(=O)[O-])oc12.[Na+].[Na+]`, 0.03 mg/kg; under `Cc1c2oc(C(=O)[O-])cc(=O)c2cc2c(=O)cc(C(=O)[O-])oc12.[Na+].[Na+]`, 0.25 mg/kg. The same measure, in the same setting: under `CCc1c2oc(C(=O)[O-])cc(=O)c2cc2c(=O)cc(C(=O)[O-])oc12.[Na+].[Na+]` stands 0.1 mg/kg. For `CCCc1c2oc(C(=O)[O-])cc(=O)c2cc2c(=O)cc(C(=O)[O-])oc12.[Na+].[Na+]`, the ED50 amounted to 0.05 mg/kg.

On to `CCCCc1c2oc(C(=O)[O-])cc(=O)c2cc2c(=O)cc(C(=O)[O-])oc12.[Na+].[Na+]`, for which the ED50 stood at 0.05 mg/kg. Consider `O=C([O-])c1cc(=O)c2cc3c(=O)cc(C(=O)[O-])oc3c([N+](=O)[O-])c2o1.[Na+].[Na+]`, for which the ED50 stood at 1.6 mg/kg. Still for that read-out and setting: under `O=C([O-])c1cc(=O)c2cc3c(=O)cc(C(=O)[O-])oc3cc2o1.[Na+].[Na+]` stands 0.18 mg/kg; under `CCOCc1c2oc(C(=O)[O-])cc(=O)c2cc2c(=O)cc(C(=O)[O-])oc12.[Na+].[Na+]`, 0.33 mg/kg.

In the case of `COc1c2c(=O)cc(C(=O)[O-])oc2cc2oc(C(=O)[O-])cc(=O)c12.[Na+].[Na+]`, the ED50 stood at 0.32 mg/kg. Turning to `CCCc1c2oc(C(=O)[O-])cc(=O)c2c(OC)c2c(=O)cc(C(=O)[O-])oc12.[Na+].[Na+]`, the ED50 came to 0.1 mg/kg.

Turning to `O=C([O-])c1cc(=O)c2cc3oc(C(=O)[O-])cc(=O)c3cc2o1.[Na+].[Na+]`, the ED50 amounted to 0.68 mg/kg.

On to `O=C([O-])c1cc(=O)c2c(o1)c1c(c3c(=O)cc(C(=O)[O-])oc32)OCC1.[Na+].[Na+]`, for which the ED50 was 0.35 mg/kg. Turning to `Cc1cc(=O)oc2c1c1oc(C(=O)[O-])cc(=O)c1c1oc(C(=O)[O-])cc(=O)c21.[Na+].[Na+]`, the ED50 was found to be 4.24 mg/kg.

For `O=C([O-])c1cc(=O)c2c(OCC(O)COc3cccc4oc(C(=O)[O-])cc(=O)c34)cccc2o1.[Na+].[Na+]` [CROMOLYN SODIUM], the ED50 amounted to 1.2 mg/kg.

As a reminder, the inhibition in vivo is the drop in the measured response relative to a control, in per cent.
